These results are taken from ChEMBL document CHEMBL1144977, “Synthesis of pyrimidinopyridine-triazene conjugates targeted to abl tyrosine kinase” (Bioorg Med Chem Lett, 2003).

By pIC50 is commonly meant the IC50 on a negative log10 scale, so that one unit is a factor of ten. Read a low pIC50 as a large IC50. As a reminder, the IC50 is the concentration that gives 50% inhibition. A higher IC50 goes with weaker potency.

Structures are written as SMILES. pIC50: −log10 of the molar value.

One series has as its system K562. Description: Cytotoxic effect in K562 cells. The note with it: Homo sapiens.
Series [1] addresses Tyrosine-protein kinase ABL (Homo sapiens, UniProt P00519+P42684). The series is described as follows: Inhibition of Abl tyrosine kinase. Format: protein assay.
The nature of series [2]: Alkylating activity (0.1 mM) was determined at pH 7.4; expressed as OD (540n m)/mM of drug). The settings on record: pH 7.4, 100 µM. In kind it is ADME. The method, boiled down:
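Alkylation read as OD at 540 nm per mM of drug. Drug at 0.1 mM was pre-incubated with NBP in TRIS buffer pH 7.4 for 2 h at 37 °C, then triethylamine/acetone was added.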

For `COCC/N=N/Nc1cccc(Nc2nccc(-c3cccnc3)n2)c1`, the pIC50 in the series with K562 is 5.27. Also, the IC50 in series [1] came to 8.6 µM.
As for `Cc1ccc(NC(=O)c2ccc(CN3CCN(C)CC3)cc2)cc1Nc1nccc(-c2cccnc2)n1` [IMATINIB], the pIC50 in the series on K562 was 6.96.
As for `COCCN=NNc1ccc(C(=O)Nc2cccc(Nc3nccc(-c4cccnc4)n3)c2)cc1`, in series [2], the Alkylating activity is recorded as 0.0002. For the same compound, the pIC50 with K562 was 4.79. The IC50 in series [1] was determined as 0.903 µM.
In series [2], `Cc1ccc(NC(=O)c2ccc(N=NN(C)CO)cc2)cc1Nc1nccc(-c2cccnc2)n1` yielded an Alkylating activity of 0.0015.
In series [2], `Cn1nnc2c(C(N)=O)ncn2c1=O` [TEMOZOLOMIDE] yielded an Alkylating activity of 0.0013. In the series on K562, this compound had a pIC50 of 3.81. The IC50 in series [1] is more than 100 µM.
For `Cc1ccc(NC(=O)c2ccc(N)cc2)cc1Nc1nccc(-c2cccnc2)n1`, in that order: 0.0002, 4.17 and more than 10 µM.
As to `Nc1ccc(C(=O)Nc2cccc(Nc3nccc(-c4cccnc4)n3)c2)cc1`, the negative logarithm of the IC50 (pIC50) with K562 is 5.01. The compound also displayed an IC50 in series [1] of 4.89 µM.
Compound `Cc1ccc(NC(=O)c2ccc(/N=N/N(C)CCCl)cc2)cc1Nc1nccc(-c2cccnc2)n1` had an Alkylating activity in series [2] of 0.00014. In the series with K562, the pIC50 is 4.76. In series [1], this compound registered an IC50 of 0.8496 µM.
As to `Nc1cccc(Nc2nccc(-c3cccnc3)n2)c1`, the pIC50 in the series on K562 is 4.66. In series [1], this compound gave an IC50 of more than 10 µM.
Take `Cc1ccc(NC(=O)c2ccc(/N=N/N(C)C)cc2)cc1Nc1nccc(-c2cccnc2)n1`: the Alkylating activity in series [2] stood at 0.0002. In the series on K562, this compound showed a pIC50 of 5.66. The compound further returned an IC50 in series [1] of 0.1946 µM.
With `c1cc(N/N=N/CCN2CCOCC2)cc(Nc2nccc(-c3cccnc3)n2)c1`, the pIC50 in the series with K562 was 5.00. In series [1], this compound came in with an IC50 of 10 µM.
